Assay outcomes deposited in PubChem BioAssay by several laboratories.
CCR6 antag – CCR6 (human) receptor antagonism | P51684 | CHO-K1 CCR6 PathHunter beta-arrestin, luminescence, CCL20-stimulated | inhibition, % at 20 µM | 0.49% of 340,000 active | AID 493098;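 active = compounds whose inhibition of the agonist-driven luminescence signal at 20 µM reaches about 50%, limit read from the data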;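 also: cells stimulated with CCL20 at 14 nM final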
Target sequence (P51684 whole entry, looked up): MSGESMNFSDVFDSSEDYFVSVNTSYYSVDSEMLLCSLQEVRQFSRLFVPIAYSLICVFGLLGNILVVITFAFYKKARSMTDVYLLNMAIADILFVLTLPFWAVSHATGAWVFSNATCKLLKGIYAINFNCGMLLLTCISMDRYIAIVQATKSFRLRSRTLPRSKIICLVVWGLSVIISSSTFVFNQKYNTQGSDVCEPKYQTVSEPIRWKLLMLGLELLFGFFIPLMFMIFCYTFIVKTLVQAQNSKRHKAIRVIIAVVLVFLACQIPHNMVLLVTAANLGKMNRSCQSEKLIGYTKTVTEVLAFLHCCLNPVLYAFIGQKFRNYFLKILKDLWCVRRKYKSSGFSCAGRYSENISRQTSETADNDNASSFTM
APJ ag – APJ receptor agonism; P35414; CHO-K1 APJ PathHunter beta-arrestin, luminescence; 0% DMSO wells, 100% apelin; activation, % at 20 µM; 0.11% of 330,000 active; AID 2520;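 active = activation more than six SD over the plate average, tested at 20 µM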
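Assay system: engineered CHO-K1 APJ arrestin reporter cells; Amount: 1000 CHO-K1 reporter cells seeded per well; Dosing: one dose, 20 µM compound, 1% DMSO; Times: compound stimulation 90 min at 25 °C, detection 60 min; Measured by: luminescent beta-gal fragment complementation, chemiluminescent substrate; Read-out: APJ–arrestin association signal; Controls: DMSO vs Apelin-13 10 nM.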
APJ antag – blocks the human apelin receptor APJ | 0.32% of 330,000 active | CHO-K1 APJ beta-arrestin complementation, luminescence | AID 2521 | inhibition, % at 20 µM;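 active = inhibition above about 40% at 20 µM, limit read from the data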;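 also: cells challenged with 10 nM apelin-13 agonist together with compound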
EBI2 block – EBI2 (human) antagonism | P32249 | EBI2 beta-arrestin recruitment, luminescence, 7a,25-OHC stimulated | inhibition, % at 5 µM | 0.81% of 360,000 active | AID 651636; in the data active = inhibition above about 38%;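 also: enzyme fragment complementation signal reports receptor beta-arrestin coupling in cells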
CXCR6 block – CXCR6 (human) receptor inhibition | 0.36% of 360,000 active | AID 602244 | O00574 | inhibition, % at 20 µM | CHO-K1 PathHunter CXCR6 beta-arrestin, luminescence; in the data active = inhibition above about 34%, passing the limit was not always enough;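 also: antagonist mode with CXCL16 agonist at 10 nM final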
HTR2A ag – mouse HTR2A agonism via beta-arrestin recruitment | P35363 | AID 624169 | CHO-K1 mHTR2A beta-arrestin complementation, luminescence; percent of 30 µM serotonin response | 0.66% of 360,000 active | activation, % at 7.6 µM;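 active = activation above a run cutoff, the mean activation of all tested compounds plus 3 SD, cut at about 14% in these data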
Hits are given with their value; - = inactive; . = not tested or not shown. An excerpt weighted towards active compounds, which were near 2.1% of everything screened.

SMILES	CCR6 antag	APJ ag	APJ antag	EBI2 block	CXCR6 block	HTR2A ag
Cn1cc(/C=C2\SC(=O)NC2=S)c2ccccc21	53	-	-	-	-	-
O=C1COc2ccc(C(=O)CCl)cc2N1	-	-	-	-	-	-
Oc1cccc2cc3cccc(O)c3c(O)c12	-	-	-	-	-	-
COc1cc(/C=C2/C(=O)c3cccc([N+](=O)[O-])c3C2=O)c(Br)cc1O	97.3	.	.	-	86.4	-
O=C1c2ccccc2S(=O)(=O)c2cc(C(=O)N3CCCC3)ccc21	-	-	-	-	-	-
CC1=NNC(=O)/C1=C\c1cn(-c2ccccc2)nc1-c1ccc(F)cc1	-	.	.	86	-	-
CN(C)C(=O)CCc1ccc2c3c([nH]c2c1)[C@]1(CCc2ccccc2)[C@@H](C(=O)N2CCCCC2)C[C@H](CC(=O)NCc2ccco2)C(=O)N1CC3	-	.	.	-	-	-
COc1ccc(Cn2c(C3CC3)nc3ccc(NC(=O)c4cccnc4)cc3c2=O)cc1	-	-	-	53	-	-
CCN(CC)c1ccc(/C=C2/C(=O)c3ccc(C(=O)O)cc3C2=O)cc1	77	.	.	-	56	-
O=C(N/N=C/c1cccc([N+](=O)[O-])c1O)c1cccs1	64	-	-	-	-	-
O=C1C=CC2(O[C@H](c3ccccc3)[C@@H](c3ccccc3)O2)[C@H](Sc2ccccc2O)C1	103.6	.	.	71.6	94.0	-
CS(=O)(=O)c1ncc(Cl)c(C(=O)Nc2ccc3ccccc3c2)n1	81	.	.	57	70	-
CCN(CC)CCn1c(NC(=O)c2ccccc2O)nc2ccccc21	.	-	-	-	57	-
COc1ccc(NS(=O)(=O)c2cccc(C(=O)N/N=C(\C)c3ccncc3)c2)cc1	-	-	-	-	-	-
C=CCON/C(CCC)=C1\C(=O)CC(C)(C)CC1=NC	-	-	-	-	-	-
Cn1c(SCC(=O)Nc2ccc3nc(SCC(=O)NC4CC4)sc3c2)nnc1-c1ccccc1	-	-	-	-	-	-
c1ccc(CNc2ncnc3sc4c(c23)CCC4)nc1	-	-	-	-	-	-
O=C(COC(=O)COc1ccccc1)Nc1ccc(OC(F)(F)F)cc1	-	-	-	-	-	-
Cc1ccc(Cl)cc1NC1=C/C(=N\S(=O)(=O)c2cccs2)c2ccccc2C1=O	59	-	-	-	-	-
COc1ccc(N2CCN(C(=O)CN(Cc3ccccc3)S(C)(=O)=O)CC2)cc1	-	-	-	-	-	-
COc1cc(/C=N/n2c(-c3ccc4c(c3)NC(=O)CO4)csc2=Nc2cccc(C)c2)ccc1O	-	-	-	52.1	-	-
Cc1c(C(=O)Nc2nc3ccccc3[nH]2)oc2ccccc12	56.3	-	-	-	-	-
COCCN(C(=O)c1csnn1)C(C(=O)NC1CCCC1)c1ccc(C)cc1 (stereo unspecified)	-	-	-	-	-	-
Cc1ccc(S(=O)(=O)NC2=C(N3CCN(Cc4ccccc4)CC3)C(=O)c3ccccc3C2=O)cc1	54	-	-	-	-	-
COCCCN1C(=O)c2ccc(C(=O)Nc3ccccc3OC)cc2C1=O	-	-	-	-	-	-
SMILES	CCR6 antag	APJ ag	APJ antag	EBI2 block	CXCR6 block	HTR2A ag
Cc1cccc(CSCCNC(=O)COc2ccc(Cl)cc2)c1	-	-	-	-	-	-
CCCCNc1c(-c2ccc(-c3ccc(C(C)=O)cc3)c(OC)c2)nc2cnccn12	-	-	-	49.2	-	-
Cc1ccc(NC(=O)c2cc3ccccc3o2)cc1S(=O)(=O)N(C)C	-	.	.	-	-	-
CCOC(=O)c1c(N)sc(N)c1C(=O)OCC	-	-	60.6	-	-	-
O=C(NCc1cccnc1)/C(=C\c1ccc(-c2ccc(Cl)c(Cl)c2)o1)S(=O)(=O)c1ccccc1	-	.	.	64	-	-
COc1ccc(-n2c(SCC(=O)Nc3nccs3)nc3c(c2=O)SCC3)cc1	-	-	-	-	-	-
NS(=O)(=O)c1ccc(NC(=O)CCC(=O)O)cc1	.	.	.	-	-	-
